From ChEMBL document CHEMBL3351694, “Synthesis and SAR studies of benzyl ether derivatives as potent orally active S1P₁ agonists” (Bioorg Med Chem, 2014) come the findings set out here.

The species entered for series [1] is Homo sapiens. The experiment in a line: Selectivity index, ratio of EC50 for human S1P3 receptor to EC50 for human S1P1 receptor.
For series [2], the target named is Sphingosine 1-phosphate receptor 3 (Homo sapiens, UniProt Q99500). The experiment in a line: Agonist activity at human S1P3 receptor expressed in CHOK1 cell membranes by [35S]GTPgammaS binding assay. The class given is functional, CHO-K1. In outline:
(§1)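 Membranes of CHO-K1 cells transfected with human S1P1 or S1P3. Phosphorylated compounds tested. Buffer: 50 mM HEPES pH 7.5, 100 mM NaCl, 5 mM MgCl2, 0.05 mg/mL saponin, with GDP and DTT. Started with [35S]GTPγS plus membrane, 60 min at room temperature, then filter harvest and scintillation counting. Binding expressed as % of 20 µM Sph-1-P response, blank-corrected, n = 2.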
(In general: GTPγS resists hydrolysis and so accumulates on activated G proteins.)

Series [3] has as its target Sphingosine 1-phosphate receptor 1 (Homo sapiens, UniProt P21453). Briefly: Agonist activity at human S1P1 receptor expressed in CHOK1 cell membranes by [35S]GTPgammaS binding assay. Type of series: functional, CHO-K1. In outline: as §1
Series [4] can be described thus: Metabolic stability in rat hepatic microsomes assessed as parent compound remaining after 30 mins at 37 degC. The class given is ADME, microsome. As to conditions: liver microsomes; call rule not given here. The essentials: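 Compound incubated with rat hepatic microsomes for 30 min at 37 °C; percentage of compound remaining reported.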
A short description of series [5]: Half life in rat at 1 mg/kg, po. Type of series: ADME, organism-based. Also noted: dose 1 mg/kg, route oral. The conditions noted are these: in vivo. In outline: (§2)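 Single oral dose of 1.0 mg/kg parent compound in rats, n = 2 or 3. Plasma levels measured for parent and its phosphate. Cmax, AUC0-48 and T1/2 derived from plasma concentration. Half-life of phosphate taken from plasma phosphate level after dosing at 1.0 mg/kg p.o., n = 2.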

In series [6] the test system is Rattus norvegicus. The experiment in a line: Immunosuppressive activity in Lewis rat injected with WKAH/Hkm rat spleen cells assessed as inhibition of host versus graft reaction by measuring popliteal lymph nodes weight dosed orally at 5 mL/kg once daily for 4 successive days starting on day of spleen cell injection. Type of series: functional. The conditions noted are these: po, read-out: ID50 (the source's name). The essentials:
(§3)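 Lewis rats received 1×10^7 WKAH/Hkm splenocytes intracutaneously into both hind footpads. Syngeneic controls received Lewis splenocytes. Compound suspended in 0.5% tragacanth, given orally at 5 mL/kg once daily for 4 days from the day of cell injection; 5 rats/group. Popliteal lymph node weight gain measured relative to allogeneic control. ID50 by least squares from at least three doses.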

For series [7], the system named is Rattus norvegicus. The experiment in a line: Drug level in Wistar Imamichi rat at 1 to 30 mg/kg, po. Type of series: ADME, organism-based. Also noted: dose 1-30 mg/kg, route oral. As to conditions: in vivo.
Series [8] in a line: Cmax in rat at 1 mg/kg, po. The class given is ADME, organism-based. Also noted: dose 1 mg/kg, route oral. The conditions noted are these: in vivo. The essentials: as §2
Series [9] in a line: Drug metabolism in rat plasma assessed as compound phosphorylation at 100 ug/ml at 37 degC after 3 hrs by HPLC method. Type of series: ADME, cell-free. The conditions noted are these: read-out: Drug metabolism. The essentials:
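Rat whole blood, citrate-treated, spiked with compound from 100 µg/mL DMSO stock and held 3 h at 37 °C. Methanol quench, centrifugation twice at 4 °C, reversed-phase HPLC with CH3CN/0.1% TFA gradient. Phosphorylation given as ratio of HPLC peak areas of phosphate to remaining parent.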

A short description of series [10]: AUC (0 to 48 hrs) in rat at 1 mg/kg, po. As to conditions: plasma. Also noted: time < 48 hr, dose 1 mg/kg, route oral. Type of series: ADME, organism-based. The essentials:
as §2

The test system of series [11] is Rattus norvegicus. Briefly: Immunosuppressive activity in Lewis rat injected with WKAH/Hkm rat spleen cells assessed as inhibition of host versus graft reaction by measuring popliteal lymph nodes weight dosed orally at 1 mg/kg once daily for 4 successive days starting on day of spleen cell injection. The class given is functional. The conditions noted are these: route oral. The essentials:
as §3

Series [12] can be described thus: Half life in Lewis rat at 1 mg/kg, po. The class given is ADME, organism-based. Also noted: dose 1 mg/kg, route oral. The conditions noted are these: in vivo. The essentials:
as §2

The test system of series [13] is Rattus norvegicus. Briefly: Induction of lymphopenia in Lewis rat assessed as reduction in lymphocyte numbers at 0.1 mg/kg, po after 4 hrs by automatic hemacytometry relative to untreated control. The class given is functional. Also noted: scale not given: the % may be the effect or the level left. In outline: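 Male Lewis rats, 5 weeks old, 5 per group, given saline vehicle or 0.1 mg/kg compound orally. EDTA blood drawn before and 4 h after dosing. Lymphocytes counted by automatic hemacytometer; untreated rats also counted.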

Structures are written as SMILES. pEC50: −log10 of the molar value.

Sphingosine 1-phosphate receptor 1, sequence (P21453 whole entry): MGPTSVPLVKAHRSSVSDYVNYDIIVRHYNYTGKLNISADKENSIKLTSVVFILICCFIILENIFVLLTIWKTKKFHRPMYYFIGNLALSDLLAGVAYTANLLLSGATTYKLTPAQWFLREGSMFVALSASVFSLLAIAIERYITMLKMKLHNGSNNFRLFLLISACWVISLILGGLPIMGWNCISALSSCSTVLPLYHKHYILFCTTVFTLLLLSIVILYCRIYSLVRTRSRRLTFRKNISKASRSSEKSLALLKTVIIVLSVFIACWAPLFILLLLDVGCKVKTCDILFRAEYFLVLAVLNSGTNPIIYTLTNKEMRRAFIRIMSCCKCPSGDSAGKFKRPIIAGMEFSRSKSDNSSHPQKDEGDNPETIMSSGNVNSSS
Sphingosine 1-phosphate receptor 3, sequence (Q99500 whole entry): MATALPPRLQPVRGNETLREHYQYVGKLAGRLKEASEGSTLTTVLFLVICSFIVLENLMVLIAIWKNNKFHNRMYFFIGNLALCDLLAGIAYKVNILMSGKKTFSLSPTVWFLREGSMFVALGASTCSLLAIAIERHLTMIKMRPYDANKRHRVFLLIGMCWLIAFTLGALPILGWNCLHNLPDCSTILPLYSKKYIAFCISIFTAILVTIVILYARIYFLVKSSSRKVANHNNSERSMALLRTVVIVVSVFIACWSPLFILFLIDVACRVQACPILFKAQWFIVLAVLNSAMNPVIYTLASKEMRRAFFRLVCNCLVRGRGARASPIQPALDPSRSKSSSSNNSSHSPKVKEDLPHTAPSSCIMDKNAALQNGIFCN

With `Cc1ccc(CCCC(=O)c2ccc(COC[C@@](C)(N)COP(=O)(O)O)c(F)c2)cc1`, in series [1], the Ratio EC50 amounted to 21. Also, the pEC50 is 7.22 in series [2] and 8.55 in series [3].
Consider `CCCCCCCCc1ccc(CC[C@](N)(CO)COP(=O)(O)O)cc1` [FTY720-P], for which the share remaining at 0.5 h in series [4] was greater than 100%.
In turn, `Cc1ccc(CCCC(=O)c2ccc(COC[C@@](C)(N)CO)c(Cl)c2)cc1.Cl` had a half-life in [5] of 4.6 h. In series [6], the ED50 turned out to be 0.39 mg/kg. Also, the fraction remaining at 0.5 h in series [4] is 38%. In addition, the Drug uptake result in series [7] is recorded as “Dose-dependent effect”. For the same compound, in series [8], the Cmax is 18 ng/mL. Further, in series [9], the metabolised at 3 h, 100 ug/ml was 83.8%. In [10], the AUC(0-t) at 48 h stood at 144 ng·h/mL.
For the compound `CCc1cc(C(=O)CCCc2ccc(C)cc2)ccc1COC[C@@](C)(N)COP(=O)(O)O`, the Ratio EC50 in [1] came to 5220. Besides, the pEC50 is 4.92 in series [2] and 8.64 in [3].
Regarding `Cc1ccc(CCCC(=O)c2cc(C)c(COC[C@@](C)(N)CO)cc2C)cc1`, the inhibition in vivo at 1 mg/kg in series [11] amounted to 11%. The metabolised at 3 h, 100 ug/ml in [9] turned out to be 6%.
As to `Cc1ccc(CCCC(=O)c2ccc(COC[C@@](C)(N)CO)c(C)c2)cc1.Cl`, the half-life in [5] amounted to 4.1 h. Further, the ED50 in series [6] came out at 0.43 mg/kg. In addition, the amount remaining at 0.5 h in series [4] was found to be 36%. Besides, in series [7], the Drug uptake entry is listed as “Dose-dependent effect”. In addition, in series [8], the Cmax worked out at 34 ng/mL. The metabolised at 3 h, 100 ug/ml in series [9] stood at 38.4%. Further, in series [10], the AUC(0-t) at 48 h is 200 ng·h/mL.
As for `Cc1ccc(CCCC(=O)c2cc(C)c(COC[C@@](C)(N)COP(=O)(O)O)cc2C)cc1`, the Ratio EC50 in series [1] was greater than 3080. For the same compound, the pEC50 in series [2] is less than 4.70; in series [3] it was 8.19.
Taken in the same sequence, the figures for `Cc1ccc(CCCC(=O)c2ccc(COC[C@@](C)(N)COP(=O)(O)O)cc2C)cc1` were greater than 1050, less than 4.70 and 7.72.
Taken in the same sequence, the figures for `Cc1ccc(CCCC(=O)c2cc(C)c(COC[C@@](C)(N)COP(=O)(O)O)c(C)c2)cc1` were 155, 6.47 and 8.66.
Consider `Cc1ccc(CCCC(=O)c2ccc(COC[C@@](C)(N)COP(=O)(O)O)cc2)cc1`, for which, in series [1], the Ratio EC50 was found to be 29. The figures for the pEC50 in series [2] and in series [3] were 6.70 and 8.15, respectively. This compound gave a half-life in series [5] of 7.8 h. The amount remaining at 0.5 h in series [4] is 92%. For the same compound, the peak concentration (Cmax) in [8] amounted to 72 ng/mL. Besides, the AUC(0-t) at 48 h in [10] was 799 ng·h/mL.
Regarding `CCCCCCCCc1ccc(CCC(N)(CO)CO)cc1` [FINGOLIMOD], the half-life in series [12] was 32 h. Moreover, the Activity in series [13] was 21%. Also, the ED50 in series [6] was 0.33 mg/kg. Besides, in series [4], the fraction remaining at 0.5 h is 97%.
For the compound `Cc1ccc(CCCC(=O)c2ccc(COC[C@@](C)(N)CO)cc2)cc1.Cl`, the half-life in series [12] is 7.8 h; in [5] it was 5.7 h. The Activity in series [13] turned out to be 39.5%. Besides, the ED50 in series [6] was found to be 0.27 mg/kg. Moreover, the share remaining at 0.5 h in [4] is 51%. Besides, in [8], the Cmax was 13 ng/mL. The metabolised at 3 h, 100 ug/ml in [9] was found to be 39.5%. Also, in series [10], the AUC(0-t) at 48 h was 120 ng·h/mL.
As for `Cc1ccc(CCCC(=O)c2ccc(COC[C@@](C)(N)COP(=O)(O)O)c(Cl)c2)cc1`, the Ratio EC50 in [1] was 55. The pEC50 in [2] is 6.66; in series [3] it was 8.40. The half-life in [5] stood at 4.6 h. Besides, the share remaining at 0.5 h in series [4] amounted to 86%. For the same compound, the Cmax in series [8] is 97 ng/mL. In series [10], this compound registered an AUC(0-t) at 48 h of 658 ng·h/mL.
As to `CCc1cc(C(=O)CCCc2ccc(C)cc2)ccc1COC[C@@](C)(N)CO`, the inhibition in vivo at 1 mg/kg in [11] was 10%. The metabolised at 3 h, 100 ug/ml in series [9] worked out at 13.9%.
`Cc1ccc(CCCC(=O)c2ccc(COC[C@@](C)(N)COP(=O)(O)O)c(C)c2)cc1`: the Ratio EC50 in series [1] turned out to be 60. The pEC50 was 6.74 in series [2] and 8.52 in series [3]. This compound returned a half-life in series [5] of 4.3 h. In addition, in series [4], the amount remaining at 0.5 h was 92%. In series [8], this compound gave a Cmax of 104 ng/mL. In series [10], the AUC(0-t) at 48 h is 806 ng·h/mL.

As usually defined, the pEC50 is the negative decadic logarithm of the EC50, by convention in mol/L. By amount remaining is commonly meant the share of the starting amount still present when the sample was taken. By half-life is commonly meant the time in which the quantity being followed falls by half. One may read the Cmax as the maximum level reached in the sampled fluid or tissue. The AUC(0-t) is exposure summed from dosing to a finite time, without extrapolation to infinity. One may read the inhibition in vivo as the relative decrease from the control value, in per cent.
